From the array DNA melting data of Ke et al. (doi:10.1101/2024.01.08.574731)

Tests used:
[1] = folding enthalpy; higher = less favourable; fluorescence melt of hairpins on a sequencing array, two-state fit; conditions: sodium 0.088 M
In short: (§1)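 Folding enthalpy and melting temperature were estimated with bootstrapped two-state fits and combined across four replicates by inverse-variance weighting, with fitted temperatures raised by 9.35 °C to match UV melts. The data were Cy3 fluorescence of library hairpins, with annealed Cy3 and quencher oligos, on a sequenced MiSeq flow cell in 50 mM Na-HEPES pH 8.0, 25 mM NaCl, imaged in 2.5 °C steps up to 60 °C and normalised to pre-quench Cy3 and control constructs.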

[2] = melting temperature; fluorescence melt of hairpins on a sequencing array, two-state fit, raised by 9.35 °C to match UV melts; conditions: sodium 0.088 M
In short: as §1

Row | Sequence | folding enthalpy [1] | Tm [2]
1 | GTATGGGGAAACTCATAC (((((.(....).))))) | -34.5 kcal/mol | 40.5 °C
2 | GTATGGGGAAACTCGTAC (((.(.(....).).))) | -11.6 kcal/mol | 29.1 °C
3 | GTATGTGCGAAAGCATAC (((..(((....)))))) | -11.7 kcal/mol | 35 °C
4 | GTATGTGGAAACACACAC ((.((((....)))).)) | -17.1 kcal/mol | 35.2 °C
5 | GTATTACGAAAGTAGTAC (((.(((....))).))) | -28.4 kcal/mol | 41.3 °C
6 | GTATTAGGAAACTAATGC (.(((((....))))).) | -28.2 kcal/mol | 34.2 °C
7 | GTATTCACGAAAGTGTAC (((..(((....)))))) | -9.14 kcal/mol | 25.8 °C
8 | GTATTCCCGAAAGGGTAC (((..(((....)))))) | -8.03 kcal/mol | 32.9 °C
9 | GTATTCCGAAAGGATTAC (((.(((....))).))) | -28.2 kcal/mol | 43.5 °C
10 | GTATTCGGAAACGAACAC ((.((((....)))).)) | -25.9 kcal/mol | 34.3 °C
11 | GTATTCGGAAACGGATAC ((((.((....)).)))) | -33.2 kcal/mol | 45.1 °C
12 | GTATTGCGAAAGCAGTAC (((.(((....))).))) | -26.8 kcal/mol | 51.6 °C
13 | GTATTGGGAAACCAACAC ((.((((....)))).)) | -15 kcal/mol | 31.4 °C
14 | GTATTGGGAAACCAATAC (((((((....))))))) | -43.7 kcal/mol | 53.8 °C
15 | GTATTTGAAAAAATAC ((((((....)))))) | -25.2 kcal/mol | 38.1 °C
16 | GTATTTGCGAAAGCATAC (((..(((....)))))) | -9.06 kcal/mol | 28.7 °C
17 | GTATTTGGAAACAAATAC (((((((....))))))) | -44.3 kcal/mol | 50.5 °C
18 | GTCAAACGAAAGTTCGAC (((.(((....))).))) | -30.7 kcal/mol | 43.1 °C
19 | GTCAACCGAAAGGTAGAC (((.(((....))).))) | -31.6 kcal/mol | 51.5 °C
20 | GTCAACGAAAGTTACGAC ((((((....)))..))) | -16.4 kcal/mol | 34.5 °C
21 | GTCAACGAAAGTTAGAC ((((((....))).))) | -23.5 kcal/mol | 41 °C
22 | GTCAACGAAAGTTGGAC ((((((....))).))) | -13.2 kcal/mol | 39.7 °C
23 | GTCAACGAAAGTTGTGAC ((((((....)))..))) | -10.8 kcal/mol | 33 °C

Row | Sequence | folding enthalpy [1] | Tm [2]
24 | GTCAACGAAAGTTTGAC ((((((....))).))) | -28.6 kcal/mol | 46.9 °C
25 | GTCAACGAAAGTTTTGAC ((((((....)))..))) | -17.4 kcal/mol | 32.8 °C
26 | GTCAACGGAAACGTTAAC ((.((((....)))).)) | -17.6 kcal/mol | 33.7 °C
27 | GTCAAGCGAAAGCTAGAC (((.(((....))).))) | -25.6 kcal/mol | 52.8 °C
28 | GTCAAGCGAAAGCTGAC (((.(((....)))))) | -25.6 kcal/mol | 58.6 °C
29 | GTCAATCGAAAGATCGAC (((.(((....))).))) | -29 kcal/mol | 41.2 °C
30 | GTCAATCGAAAGATGAC (((.(((....)))))) | -25.7 kcal/mol | 45.9 °C
31 | GTCAATGGAAACGTTGAC (((((.(....).))))) | -31.2 kcal/mol | 48.1 °C
32 | GTCACACGAAAGTGGGAC (((.(((....))).))) | -31.9 kcal/mol | 69.1 °C
33 | GTCACAGGAAACTGCGAC (((.(((....))).))) | -28.8 kcal/mol | 46.1 °C
34 | GTCACCCGAAAGGGCGAC (((.(((....))).))) | -35.7 kcal/mol | 58.9 °C
35 | GTCACGCCGAAAGGCGAC (((..(((....)))))) | -6.44 kcal/mol | 32.1 °C
36 | GTCACGCGAAAGCGGAC (((.(((....)))))) | -15.1 kcal/mol | 57 °C
37 | GTCACGGGAAACTGTGGC (.(((.(....).))).) | -31.9 kcal/mol | 44.4 °C
38 | GTCACTGCGAAAGCAGAC (((..(((....)))))) | -7.51 kcal/mol | 28.5 °C
39 | GTCACTGGAAACAGTAAC ((.((((....)))).)) | -15.6 kcal/mol | 31.3 °C
40 | GTCAGAACGAAAGTTGAC (((..(((....)))))) | -21.5 kcal/mol | 36.9 °C
41 | GTCAGAGAAATCTGAC ((((((....)))))) | -37.3 kcal/mol | 51.2 °C
42 | GTCAGCCGAAAGGCGGAC (((.(((....))).))) | -33.1 kcal/mol | 68 °C
43 | GTCAGCGAAAGCTAGAC ((((((....))).))) | -22.8 kcal/mol | 50.7 °C
44 | GTCAGCGAAAGCTCCGAC ((((((....)))..))) | -13.5 kcal/mol | 28.9 °C
45 | GTCAGCGAAAGCTCGGAC ((((((....)))..))) | -12.4 kcal/mol | 37.3 °C
46 | GTCAGCGAAAGCTGCGAC ((((((....)))..))) | -11.8 kcal/mol | 55.2 °C

Row | Sequence | folding enthalpy [1] | Tm [2]
47 | GTCAGCGAAAGCTTGGAC ((((((....)))..))) | -13.9 kcal/mol | 38.2 °C
48 | GTCAGGAAACTGAC (((((....))))) | -25.6 kcal/mol | 53.6 °C
49 | GTCAGGCGAAAGCCAGAC (((.(((....))).))) | -23.4 kcal/mol | 59.8 °C
50 | GTCAGGCGAAAGCCGAC (((.(((....)))))) | -16.5 kcal/mol | 60.6 °C
51 | GTCAGGGGAAACCCCGAC (((.(((....))).))) | -24.8 kcal/mol | 50.2 °C
52 | GTCAGGGGAAACCTTGGC (.((.((....)).)).) | -17.3 kcal/mol | 32.7 °C
53 | GTCATACGAAAGTAGGAC (((.(((....))).))) | -29.3 kcal/mol | 53.9 °C
54 | GTCATAGGAAACCATGAC (((((.(....).))))) | -27.6 kcal/mol | 38.5 °C
55 | GTCATCACGAAAGTGGAC (((..(((....)))))) | -12.7 kcal/mol | 35.3 °C
56 | GTCATCCCGAAAGGGGAC (((..(((....)))))) | -14.1 kcal/mol | 37.8 °C
57 | GTCATCCGAAAGGAGAC (((.(((....)))))) | -20.1 kcal/mol | 45.2 °C
58 | GTCATCGAAAGATCGAC ((((((....))).))) | -22.1 kcal/mol | 35.7 °C
59 | GTCATCGAAAGATGCGAC ((((((....)))..))) | -19.8 kcal/mol | 46.1 °C
60 | GTCATCGGAAACGATGGC (.(((((....))))).) | -28.1 kcal/mol | 56.2 °C
61 | GTCATCGGAAACGGTGAC ((((.((....)).)))) | -38.1 kcal/mol | 55 °C
62 | GTCATGCGAAAGCAGGAC (((.(((....))).))) | -32.2 kcal/mol | 67.7 °C
63 | GTCATGGGAAACCATGAC (((((((....))))))) | -44.5 kcal/mol | 60.7 °C
64 | GTCATTCGAAAGAACGAC (((.(((....))).))) | -31 kcal/mol | 41.1 °C
65 | GTCATTGGAAACAACGAC (((.(((....))).))) | -20.9 kcal/mol | 35.5 °C
66 | GTCATTGGAAACAGTGAC ((((.((....)).)))) | -33.7 kcal/mol | 43.9 °C
67 | GTCCAAGGAAACTTGGAC (((((((....))))))) | -41.8 kcal/mol | 61.6 °C
68 | GTCCAAGGAAACTTGGGC (.(((((....))))).) | -46.6 kcal/mol | 51.1 °C
